Measured values from different studies.
Lines come from different studies, so protocols differ. ≈ marks a conversion by molar mass, not a printed value.
Organism: Enterococcus faecalis

SMILES	assay	test system	setting	measurement	result
CC(C)C(C)CCCCCCCCCCCc1cc(O)cc(O)c1 (stereo not shown)	microbial growth	ATCC29212	–	IC50	13.2 µM
ONCc1cc(F)cc(F)c1	microbial growth	ATCC19433	8 h	MIC50	< 80 µg/mL
CCCCCCCCCCCCCCCC(=O)NS(=O)(=O)OC1CCOCC1	microbial growth, broth dilution	ATCC33186	–	MIC	25 µg/mL (≈ 59.6 µM)
CC(C)(O/N=C(\C(=O)N[C@@H]1C(=O)N2C(C(=O)[O-])=C(C[n+]3ccccc3)CS[C@H]12)c1csc(N)n1)C(=O)O	microbial killing	–	drug-resistant strain, clinical isolate	MBC	> 128 µg/mL
CCC(CCCCCCCCCCc1cc(O)cc(O)c1)C(C)C (stereo not shown)	microbial growth	ATCC29212	–	IC50	9.23 µM
COc1ccc(OS(=O)(=O)NC(=O)CCCCc2ccccc2)cc1	microbial growth	ATCC33186	–	MIC	> 200 µg/mL
CC1(C)S[C@@H]2[C@H](NC(=O)[C@H](N)c3ccccc3)C(=O)N2[C@H]1C(=O)O	microbial growth, well diffusion	ATCC29212	60000 µg/mL	inhibition zone	26 mm
O=C(CCCCCCCCCCOc1ccccc1)NP(=O)(O)O	microbial growth	ATCC33186	–	MIC	100 µg/mL (≈ 280 µM)
CCCCCCCCCCCCCCCC(=O)NS(=O)(=O)Oc1ccc(C)cc1	microbial growth, broth dilution	ATCC33186	–	MIC	12.5 µg/mL (≈ 29.4 µM)
O=C(CCCCc1ccccc1)CP(=O)(O)O	microbial growth	ATCC33186	–	MIC	> 200 µg/mL
CCCCCCCCCCCCCCCC(=O)NS(=O)(=O)OC1CCCCC1	microbial growth, broth dilution	ATCC33186	–	MIC	12.5 µg/mL (≈ 29.9 µM)
CCCCCCCCCCCCCCCc1cc(O)cc(O)c1	microbial growth	ATCC29212	–	IC50	> 200 µM
CCCCCCCCCCCC(=O)NP(=O)(O)O	microbial growth	ATCC33186	–	MIC	200 µg/mL (≈ 716 µM)
